# From ChEMBL document CHEMBL1124735, “Dehydrogenase binding by tiazofurin anabolites” (J Med Chem, 1990)
# Compound: NC(=O)c1ccc[n+]([C@@H]2O[C@H](COP(=O)([O-])OP(=O)(O)OC[C@H]3O[C@@H](n4cnc5c(N)ncnc54)[C@H](O)[C@@H]3O)[C@@H](O)[C@H]2O)c1
# Test: In vitro inhibitory activity against pig heart cytoplasmic malate dehydrogenase (MDH),
# In short: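 Pig heart enzymes (cytoplasmic MDH or LDH, from ammonium sulfate suspension) assayed in 0.05 M Tris HCl pH 9.0, with NAD as substrate; rates from NADH appearance by A340 (ε 6.22 mM⁻¹cm⁻¹) or fluorescence calibrated against NADH standards. Run at least in duplicate; kinetic constants from Lineweaver-Burk plots by linear regression.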
protein,measurement,value
"Malate dehydrogenase, cytoplasmic (Sus scrofa), P11708 (protein) MSEPIRVLVTGAAGQIAYSLLYSIGNGSVFGKDQPIILVLLDITPMMGVLDGVLMELQDCALPLLKDVIATDKEEIAFKDLDVAILVGSMPRRDGMERKDLLKANVKIFKCQGAALDKYAKKSVKVIVVGNPANTNCLTASKSAPSIPKENFSCLTRLDHNRAKAQIALKLGVTSDDVKNVIIWGNHSSTQYPDVNHAKVKLQAKEVGVYEAVKDDSWLKGEFITTVQQRGAAVIKARKLSSAMSAAKAICDHVRDIWFGTPEGEFVSMGIISDGNSYGVPDDLLYSFPVTIKDKTWKIVEGLPINDFSREKMDLTAKELAEEKETAFEFLSSA",Km,33.9 µM
